Measured values taken from ChEMBL document CHEMBL1165965, “Synthesis and structure-activity relationships of 1,2,3,4-tetrahydropyrido[2,3-b]pyrazines as potent and selective inhibitors of the anaplastic lymphoma kinase” (Bioorg Med Chem, 2010).

target: ALK tyrosine kinase receptor (Homo sapiens, UniProt Q9UM73); test: Inhibition of ALK by time-resolved fluorescence assay
Procedure, shortened: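 Baculovirus-expressed ALK (30 ng/ml) on plates coated with GST–PLC-gamma substrate in TBS. Reaction ran 15 min at 37 °C. Europium-labeled anti-phosphotyrosine antibody was added for 1 h at 37 °C, then enhancement solution for 30 min, and TRF was read. IC50 came from a variable-slope sigmoidal fit of % inhibition vs log concentration.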

ALK tyrosine kinase receptor, sequence (Q9UM73 whole entry): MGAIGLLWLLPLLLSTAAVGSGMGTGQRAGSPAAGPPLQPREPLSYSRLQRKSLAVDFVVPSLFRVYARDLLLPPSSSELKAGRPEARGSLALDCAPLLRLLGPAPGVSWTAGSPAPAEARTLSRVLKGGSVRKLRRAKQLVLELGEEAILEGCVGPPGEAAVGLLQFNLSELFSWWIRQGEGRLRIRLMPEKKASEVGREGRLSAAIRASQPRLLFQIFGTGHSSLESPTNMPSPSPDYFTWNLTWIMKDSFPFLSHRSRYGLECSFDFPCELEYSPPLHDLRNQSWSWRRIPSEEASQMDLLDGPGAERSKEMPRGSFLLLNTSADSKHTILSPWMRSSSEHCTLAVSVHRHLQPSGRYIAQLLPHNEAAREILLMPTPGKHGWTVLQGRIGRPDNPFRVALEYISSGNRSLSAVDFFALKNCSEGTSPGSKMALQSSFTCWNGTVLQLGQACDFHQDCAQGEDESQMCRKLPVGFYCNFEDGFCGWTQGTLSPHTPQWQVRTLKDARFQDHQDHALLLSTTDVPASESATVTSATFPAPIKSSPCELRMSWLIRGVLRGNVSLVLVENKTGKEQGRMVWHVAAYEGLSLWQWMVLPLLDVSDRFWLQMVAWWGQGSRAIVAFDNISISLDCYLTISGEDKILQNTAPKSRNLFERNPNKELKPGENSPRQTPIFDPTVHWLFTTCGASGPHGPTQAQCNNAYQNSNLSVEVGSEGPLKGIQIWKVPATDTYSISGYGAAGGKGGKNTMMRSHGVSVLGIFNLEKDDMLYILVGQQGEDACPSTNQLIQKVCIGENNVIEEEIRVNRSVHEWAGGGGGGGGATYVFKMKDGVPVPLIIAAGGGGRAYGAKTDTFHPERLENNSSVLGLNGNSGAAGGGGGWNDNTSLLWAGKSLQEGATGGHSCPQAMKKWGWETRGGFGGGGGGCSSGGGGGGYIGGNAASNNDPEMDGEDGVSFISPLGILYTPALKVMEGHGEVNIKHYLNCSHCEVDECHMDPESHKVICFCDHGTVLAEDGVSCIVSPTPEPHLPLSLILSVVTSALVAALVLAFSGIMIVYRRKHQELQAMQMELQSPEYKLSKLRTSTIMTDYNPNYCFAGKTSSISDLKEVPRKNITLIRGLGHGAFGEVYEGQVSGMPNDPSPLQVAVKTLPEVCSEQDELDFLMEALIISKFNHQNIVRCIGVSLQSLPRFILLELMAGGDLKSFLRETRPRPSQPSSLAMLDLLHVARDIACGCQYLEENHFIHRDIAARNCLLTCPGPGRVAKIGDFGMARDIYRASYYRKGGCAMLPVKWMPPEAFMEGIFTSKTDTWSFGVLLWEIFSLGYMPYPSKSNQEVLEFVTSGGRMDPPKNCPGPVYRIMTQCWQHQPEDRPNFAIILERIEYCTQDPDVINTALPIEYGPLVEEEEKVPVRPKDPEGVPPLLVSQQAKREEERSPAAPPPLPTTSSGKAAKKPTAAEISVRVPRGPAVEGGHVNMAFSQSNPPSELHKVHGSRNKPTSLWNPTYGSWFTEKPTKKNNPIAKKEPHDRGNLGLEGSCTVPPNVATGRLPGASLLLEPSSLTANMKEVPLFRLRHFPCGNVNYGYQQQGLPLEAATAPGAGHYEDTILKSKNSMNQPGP

| Structure (SMILES) | IC50 |
| --- | --- |
| CN1CCN(c2ccc(-c3cnc4c(c3)N(C(=O)Cc3cc(F)ccc3F)CCN4)cn2)CC1 | > 10000 nM |
| CCOC(=O)c1ccc(-c2cnc3c(c2)N(Cc2cc(Cl)ccc2C(F)(F)F)CCN3)cc1 | > 3000 nM |
| CN1CCN(c2ccc(-c3cnc4c(c3)C(Oc3c(F)ccc(F)c3Cl)CCN4)cn2)CC1 (stereo not drawn) | > 10000 nM |
| O=C(c1ccc(-c2cnc3c(c2)N(Cc2cc(F)ccc2F)CCN3)cc1)N1CCC[C@H]1CN1CCCC1 | 15 nM |
| CN1CCN(c2ccc(-c3cnc4c(c3)N(Cc3cc(Cl)ccc3Cl)CCN4C)cn2)CC1 | > 3000 nM |
| CN1CCN(c2ccc(-c3cnc4c(c3)N(S(=O)(=O)c3cc(F)ccc3F)CCN4)cn2)CC1 | 465 nM |
| CN1CCN(c2ccc(-c3cnc4c(c3)C(Cc3cc(F)ccc3F)CCN4)cn2)CC1 (stereo not drawn) | 1540 nM |
| CN1CCN(c2ccc(-c3cnc4c(c3)N(Cc3c(Cl)cccc3C(F)(F)F)CCN4)cn2)CC1 | 506 nM |

Further lines, results first:

| IC50 | Structure (SMILES) |
| --- | --- |
| 145 nM | O=C1CNc2ncc(-c3ccc(C(=O)N4CCC[C@H]4CN4CCCC4)cc3)cc2N1Cc1cc(F)ccc1F |
| 27 nM | O=C(c1ccc(-c2cnc3c(c2)N(Cc2c(Cl)cccc2Cl)CCN3)cc1)N1CCC[C@H]1CN1CCCC1 |
| 256 nM | O=C(c1ccc(-c2cnc3c(c2)N(Cc2ccccc2)CCN3)cc1)N1CCC[C@H]1CN1CCCC1 |
| 278 nM | O=C1CNc2ncc(-c3ccc(C(=O)N4CCC[C@H]4CN4CCCC4)cc3)cc2N1Cc1c(Cl)cccc1Cl |
| > 10000 nM | O=C1CNc2ncc(-c3ccc(C(=O)N4CCC[C@H]4CN4CCCC4)cc3)cc2N1Cc1ccccc1 |
